Columns and labels:
[1] = molecular target: Serine/threonine-protein kinase PAK 2 (Homo sapiens) (UniProt Q13177); assay: Inhibition of PAK2; set-up: scale not given: the % may be the effect or the level left
[2] = molecular target: T1, Calcium/calmodulin-dependent protein kinase type IV (Homo sapiens) (UniProt Q16566); assay: Inhibition of Calcium/calmodulin-dependent protein kinase type IV; set-up: scale not given: the % may be the effect or the level left
T1 sequence (whole entry): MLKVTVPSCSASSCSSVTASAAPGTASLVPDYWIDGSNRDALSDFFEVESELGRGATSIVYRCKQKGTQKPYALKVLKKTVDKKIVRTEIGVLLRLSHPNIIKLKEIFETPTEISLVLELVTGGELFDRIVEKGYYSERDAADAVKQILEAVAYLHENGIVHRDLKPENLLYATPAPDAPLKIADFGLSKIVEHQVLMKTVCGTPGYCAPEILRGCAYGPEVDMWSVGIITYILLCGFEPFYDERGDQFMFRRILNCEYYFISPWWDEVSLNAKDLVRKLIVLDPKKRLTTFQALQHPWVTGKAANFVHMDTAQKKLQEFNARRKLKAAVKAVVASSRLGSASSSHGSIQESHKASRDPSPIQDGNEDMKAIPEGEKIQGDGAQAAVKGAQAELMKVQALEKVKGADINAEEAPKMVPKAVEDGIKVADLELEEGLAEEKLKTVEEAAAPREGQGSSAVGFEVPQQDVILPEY

[3] = molecular target: Ribosomal protein S6 kinase alpha-3 (Homo sapiens, UniProt P51812); assay: Inhibition of Ribosomal S6 kinase 3
[4] = organism: Bos taurus; assay: Inhibition of bovine PKA; set-up: scale not given: the % may be the effect or the level left
[5] = molecular target: Platelet-derived growth factor receptor beta (Homo sapiens) (UniProt P09619); assay: Inhibition of PDGFRbeta; set-up: scale not given: the % may be the effect or the level left
[6] = molecular target: RAC-alpha serine/threonine-protein kinase (Homo sapiens) (UniProt P31749); assay: Inhibition of PKBalpha; set-up: scale not given: the % may be the effect or the level left
[7] = molecular target: T2, Protein kinase C beta type (Homo sapiens, UniProt P05771); assay: Inhibitory concentration against human protein kinase C-betaII using histone as substrate
[8] = molecular target: T3, Ribosomal protein S6 kinase alpha-5 (Homo sapiens, UniProt O75582); assay: (§1) Inhibition of MSK-1 kinase; set-up: scale not given: the % may be the effect or the level left
[9] = organism: Mus musculus; assay: Inhibition of Abl kinase; set-up: scale not given: the % may be the effect or the level left
[10] = molecular target: Ca2+/calmodulin-dependent protein kinase II (CaM kinase II) (Rattus norvegicus) (UniProt P11275+P08413+P15791+P11730); assay: Inhibition of Calcium/calmodulin-dependent protein kinase type II; format: protein assay; set-up: scale not given: the % may be the effect or the level left
[11] = molecular target: Tyrosine-protein kinase Fyn (Homo sapiens) (UniProt P06241); assay: Inhibition of Fyn protein kinase; set-up: scale not given: the % may be the effect or the level left
[12] = molecular target: Protein kinase C alpha type (Homo sapiens, UniProt P17252); assay: Inhibition of PKCalpha; set-up: scale not given: the % may be the effect or the level left
[13] = organism: Homo sapiens; assay: Inhibition of PKA; set-up: scale not given: the % may be the effect or the level left
[14] = molecular target: RAC-beta serine/threonine-protein kinase (Homo sapiens) (UniProt P31751); assay: Inhibition of PKBbeta; set-up: scale not given: the % may be the effect or the level left
[15] = molecular target: Mitogen-activated protein kinase 10 (Rattus norvegicus) (UniProt P49187); assay: Inhibition of c-Jun N-terminal kinase 3; set-up: scale not given: the % may be the effect or the level left
[16] = molecular target: Mitogen-activated protein kinase 8 (Homo sapiens) (UniProt P45983); assay: Inhibition of c-Jun N-terminal kinase 1-alpha 1; set-up: scale not given: the % may be the effect or the level left
[17] = molecular target: Serine/threonine-protein kinase N2 (Homo sapiens) (UniProt Q16513); assay: Inhibition of compound PRK2; set-up: scale not given: the % may be the effect or the level left
[18] = molecular target: Insulin receptor (Homo sapiens) (UniProt P06213); assay: Inhibition of IR kinase; set-up: scale not given: the % may be the effect or the level left
[19] = molecular target: T4, 3-phosphoinositide-dependent protein kinase 1 (Homo sapiens) (UniProt O15530); assay: (§2) Inhibition of PDK1; set-up: scale not given: the % may be the effect or the level left
T4 sequence (whole entry): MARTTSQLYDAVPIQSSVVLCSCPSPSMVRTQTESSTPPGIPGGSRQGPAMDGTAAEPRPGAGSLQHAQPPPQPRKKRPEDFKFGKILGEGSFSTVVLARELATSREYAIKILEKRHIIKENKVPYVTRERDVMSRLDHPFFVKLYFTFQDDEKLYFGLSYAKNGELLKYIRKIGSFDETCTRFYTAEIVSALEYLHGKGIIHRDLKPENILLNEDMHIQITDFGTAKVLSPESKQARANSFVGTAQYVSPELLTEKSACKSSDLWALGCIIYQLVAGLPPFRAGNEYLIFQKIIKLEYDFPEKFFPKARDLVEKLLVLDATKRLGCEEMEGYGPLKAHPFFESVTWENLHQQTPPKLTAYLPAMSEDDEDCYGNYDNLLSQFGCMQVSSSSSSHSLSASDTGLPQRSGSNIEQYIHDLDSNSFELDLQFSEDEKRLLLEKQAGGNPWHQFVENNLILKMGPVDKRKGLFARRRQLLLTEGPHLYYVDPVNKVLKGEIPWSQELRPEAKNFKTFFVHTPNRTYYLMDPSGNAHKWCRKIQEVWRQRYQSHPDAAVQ

[20] = molecular target: Protein kinase C gamma type (Homo sapiens, UniProt P05129); assay: Inhibition of PKCgamma; set-up: scale not given: the % may be the effect or the level left
[21] = molecular target: Casein kinase II (Homo sapiens) (UniProt P67870+P68400+P19784); assay: Inhibition of Casein kinase 2; format: protein-complex assay; set-up: scale not given: the % may be the effect or the level left
[22] = molecular target: MAP kinase-activated protein kinase 2 (Homo sapiens) (UniProt P49137); assay: Inhibition of MAP kinase-activated protein kinase 2; set-up: scale not given: the % may be the effect or the level left
[23] = molecular target: T2, Protein kinase C beta type; assay: Inhibition of protein kinase C-betaII at 10 uM
[24] = tested on: Casein kinase I (Saccharomyces cerevisiae); assay: Inhibition of Casein kinase I; set-up: scale not given: the % may be the effect or the level left
[25] = molecular target: T3, Ribosomal protein S6 kinase alpha-5; assay: as §1
[26] = molecular target: Glycogen synthase kinase-3 beta (Homo sapiens, UniProt P49841); assay: Effective concentration of compound against glycogen synthase kinase-3 in HEK293 cells; format: functional, cell-based
In short: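 HEK293 cells exposed to compound; glycogen synthase activity then measured in cell extracts as ¹⁴C-UDP glucose incorporation into glycogen. EC₅₀ averaged from triplicate determinations.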

[27] = molecular target: 3-phosphoinositide-dependent protein kinase 1 (Homo sapiens, UniProt O15530); assay: as §2
[28] = molecular target: Tyrosine-protein kinase Lyn (Homo sapiens, UniProt P07948); assay: Inhibition of Protein tyrosine kinase Lyn

Sequence of RAC-alpha serine/threonine-protein kinase (Homo sapiens) (P31749 whole entry): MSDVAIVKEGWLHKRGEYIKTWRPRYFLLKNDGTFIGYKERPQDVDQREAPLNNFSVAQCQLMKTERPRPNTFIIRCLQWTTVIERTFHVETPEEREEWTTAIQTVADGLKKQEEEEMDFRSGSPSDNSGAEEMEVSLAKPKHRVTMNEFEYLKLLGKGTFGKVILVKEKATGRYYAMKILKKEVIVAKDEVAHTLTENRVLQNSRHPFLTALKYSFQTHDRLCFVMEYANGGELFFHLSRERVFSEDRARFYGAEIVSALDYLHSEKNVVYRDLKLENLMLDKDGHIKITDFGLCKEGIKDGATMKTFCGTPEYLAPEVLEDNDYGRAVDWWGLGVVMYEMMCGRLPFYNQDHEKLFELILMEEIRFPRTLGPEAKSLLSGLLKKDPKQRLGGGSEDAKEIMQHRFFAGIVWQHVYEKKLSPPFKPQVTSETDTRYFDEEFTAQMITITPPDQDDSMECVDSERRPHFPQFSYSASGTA
Sequence of Mitogen-activated protein kinase 10 (Rattus norvegicus) (P49187 whole entry, looked up): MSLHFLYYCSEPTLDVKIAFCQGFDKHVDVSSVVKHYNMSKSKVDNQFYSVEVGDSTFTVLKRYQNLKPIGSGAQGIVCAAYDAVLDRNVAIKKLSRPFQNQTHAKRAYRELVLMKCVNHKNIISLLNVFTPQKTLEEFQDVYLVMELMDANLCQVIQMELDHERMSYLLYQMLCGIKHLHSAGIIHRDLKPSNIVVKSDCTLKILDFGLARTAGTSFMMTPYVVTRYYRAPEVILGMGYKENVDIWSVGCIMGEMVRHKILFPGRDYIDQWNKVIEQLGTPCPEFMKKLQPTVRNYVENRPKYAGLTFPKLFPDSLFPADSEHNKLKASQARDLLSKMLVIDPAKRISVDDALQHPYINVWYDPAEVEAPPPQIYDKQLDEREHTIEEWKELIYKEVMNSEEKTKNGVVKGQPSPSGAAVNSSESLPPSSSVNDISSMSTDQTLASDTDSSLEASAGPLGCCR
Sequence of Tyrosine-protein kinase Fyn (Homo sapiens) (P06241 2-537 limits assumed): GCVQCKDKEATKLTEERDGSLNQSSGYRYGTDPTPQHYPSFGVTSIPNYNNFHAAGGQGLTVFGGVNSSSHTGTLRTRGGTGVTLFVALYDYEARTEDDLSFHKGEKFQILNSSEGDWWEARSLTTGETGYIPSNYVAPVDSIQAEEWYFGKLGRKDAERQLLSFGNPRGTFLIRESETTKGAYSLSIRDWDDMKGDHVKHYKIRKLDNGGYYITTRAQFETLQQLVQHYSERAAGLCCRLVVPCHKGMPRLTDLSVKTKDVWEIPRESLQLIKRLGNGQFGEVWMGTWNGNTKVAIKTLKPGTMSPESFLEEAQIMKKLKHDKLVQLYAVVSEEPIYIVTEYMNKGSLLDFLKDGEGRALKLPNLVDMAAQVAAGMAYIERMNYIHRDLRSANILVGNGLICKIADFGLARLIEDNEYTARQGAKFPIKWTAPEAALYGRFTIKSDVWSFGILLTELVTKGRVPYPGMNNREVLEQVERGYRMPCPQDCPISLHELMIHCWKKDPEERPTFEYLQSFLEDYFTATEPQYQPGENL
Sequence of RAC-beta serine/threonine-protein kinase (Homo sapiens) (P31751 whole entry): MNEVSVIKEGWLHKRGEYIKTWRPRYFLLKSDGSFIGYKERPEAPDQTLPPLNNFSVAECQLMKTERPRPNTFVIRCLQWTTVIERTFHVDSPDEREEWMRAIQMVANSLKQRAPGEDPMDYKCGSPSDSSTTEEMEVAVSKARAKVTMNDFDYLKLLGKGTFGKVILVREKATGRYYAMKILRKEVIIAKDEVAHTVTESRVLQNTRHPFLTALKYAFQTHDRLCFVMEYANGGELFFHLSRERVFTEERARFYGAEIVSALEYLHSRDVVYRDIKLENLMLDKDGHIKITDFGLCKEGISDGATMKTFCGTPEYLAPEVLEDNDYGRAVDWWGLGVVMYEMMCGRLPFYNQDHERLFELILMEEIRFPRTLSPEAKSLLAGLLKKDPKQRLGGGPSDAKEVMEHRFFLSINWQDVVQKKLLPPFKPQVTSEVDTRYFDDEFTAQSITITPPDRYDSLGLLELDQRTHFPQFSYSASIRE
Sequence of Insulin receptor (Homo sapiens) (P06213 28-758 limits assumed): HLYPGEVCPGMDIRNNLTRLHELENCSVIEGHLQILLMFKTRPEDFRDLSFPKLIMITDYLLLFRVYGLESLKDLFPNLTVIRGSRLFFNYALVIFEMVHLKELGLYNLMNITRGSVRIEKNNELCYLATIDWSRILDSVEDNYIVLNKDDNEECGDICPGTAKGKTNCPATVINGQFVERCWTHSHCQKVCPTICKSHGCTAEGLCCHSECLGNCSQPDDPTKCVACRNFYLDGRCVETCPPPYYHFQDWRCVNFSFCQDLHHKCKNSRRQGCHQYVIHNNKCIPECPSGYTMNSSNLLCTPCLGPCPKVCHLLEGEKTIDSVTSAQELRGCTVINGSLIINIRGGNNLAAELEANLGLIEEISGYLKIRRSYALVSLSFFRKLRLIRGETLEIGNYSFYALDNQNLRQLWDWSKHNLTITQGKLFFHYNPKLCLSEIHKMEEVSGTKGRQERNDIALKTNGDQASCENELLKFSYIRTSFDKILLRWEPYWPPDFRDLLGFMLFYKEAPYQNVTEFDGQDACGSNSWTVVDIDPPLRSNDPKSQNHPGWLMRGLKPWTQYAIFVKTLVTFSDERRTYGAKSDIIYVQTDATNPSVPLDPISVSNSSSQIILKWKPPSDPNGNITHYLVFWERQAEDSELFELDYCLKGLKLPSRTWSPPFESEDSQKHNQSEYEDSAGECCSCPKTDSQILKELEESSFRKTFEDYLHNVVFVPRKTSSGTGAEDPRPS
Sequence of Insulin receptor (Homo sapiens) (P06213 763-1382 limits assumed): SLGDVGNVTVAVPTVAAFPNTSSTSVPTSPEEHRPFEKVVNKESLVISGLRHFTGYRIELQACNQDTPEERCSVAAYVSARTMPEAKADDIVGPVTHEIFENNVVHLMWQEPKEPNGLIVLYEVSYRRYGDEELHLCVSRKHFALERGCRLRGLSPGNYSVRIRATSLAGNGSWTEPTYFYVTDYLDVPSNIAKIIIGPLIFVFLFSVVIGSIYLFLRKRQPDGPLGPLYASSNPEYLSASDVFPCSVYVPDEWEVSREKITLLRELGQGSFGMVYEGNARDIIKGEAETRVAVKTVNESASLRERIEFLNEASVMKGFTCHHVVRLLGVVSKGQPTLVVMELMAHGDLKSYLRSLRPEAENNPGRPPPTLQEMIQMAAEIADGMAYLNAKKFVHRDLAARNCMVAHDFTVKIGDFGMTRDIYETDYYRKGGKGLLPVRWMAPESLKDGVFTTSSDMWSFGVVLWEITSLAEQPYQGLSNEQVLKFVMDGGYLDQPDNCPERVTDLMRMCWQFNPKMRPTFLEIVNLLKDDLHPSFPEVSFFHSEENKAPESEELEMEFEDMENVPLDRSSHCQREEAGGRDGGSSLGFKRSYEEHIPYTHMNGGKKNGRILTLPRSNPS

Row | Activity [1] | Activity [2] | IC50 [3] | Activity [4] | Activity [5] | Activity [6] | IC50 [7] | Activity [9] | Activity [10] | Activity [11] | Activity [12] | Activity [13] | Activity [14] | Activity [15] | Activity [16] | Activity [17] | Activity [18] | Activity [19] | Activity [20] | Activity [21] | Compound | other results
1 | 94% | 82% | 2000 nM | 99% | 96% | 93% | 4360 nM | 86% | 63% | 94% | 46% | 92% | 82% | 52% | 75% | 76% | 88% | 78% | 59% | 93% | COCCCn1cc(C2=C(c3ccccc3O)C(=O)NC2=O)c2cccnc21 | Activity [8]: 57%; Activity [22]: 97%
2 | 78% | 82% | – | 86% | 77% | 64% | – | 93% | 76% | 89% | 70% | 87% | 69% | 76% | 80% | 71% | 95% | 79% | 72% | 56% | O=C1NC(=O)C(c2cn(CCCO)c3ncccc23)=C1c1ncc(C(F)(F)F)cc1Cl | inhibition [23]: < 50%; Activity [24]: 66%; IC50 [25]: > 10000 nM; EC50 [26]: 620 nM; Activity [22]: 85%
3 | 93% | 91% | 640 nM | 112% | 93% | 103% | 2260 nM | 91% | 60% | 63% | 38% | 95% | 99% | 68% | 81% | 68% | 94% | 20% | 76% | 103% | COc1ccccc1C1=C(c2cn(CCCNC(=O)OC(C)(C)C)c3ncccc23)C(=O)NC1=O | IC50 [27]: 570 nM; IC50 [28]: 1800 nM; Activity [8]: 61%; EC50 [26]: 40 nM

From ChEMBL document CHEMBL1146654, “3-(7-Azaindolyl)-4-arylmaleimides as potent, selective inhibitors of glycogen synthase kinase-3” (Bioorg Med Chem Lett, 2004)
